The entries come from a sample that favours hits as a whole.
INS promoter act: TRM-6 insulin promoter activation | TRM-6 cells (human fetal islet line), insulin promoter eGFP reporter, imaging; plate-scaled: unstimulated 0, stimulated control 100 | activation, % at 2 µM | 130,000 compounds, 0.81% hits;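 active means activation at 2 µM above a set limit, confirmed on inspection of the cell images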;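 further: share of cells whose green reporter signal exceeds an intensity cutoff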
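Assay system: TRM-6 human fetal islet cells, insulin promoter–eGFP reporter; Also added: 0.75 µM tamoxifen as reporter inducer; Schedule: 15 h tamoxifen pre-treatment, 48 h compound treatment at 37 °C; Signal: fixed-cell fluorescence microscopy, eGFP plus Hoechst; Read-out: percent activation from GFP-positive cell fraction; Control set: stimulated and unstimulated wells.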
The depositor's hits bear a star.

SMILES	INS promoter act
Cc1cc2ncc(C(=O)Nc3ccsc3C(=O)O)c(C)n2n1	6.7
CC(C)(C)c1csc(NC(=O)Cn2c(=O)oc3ccccc32)n1	429.4*
CC(=O)c1c(C)nc2ccc(C)cc2c1-c1ccccc1	-8.7
CCCCNC(=S)NNC(=O)C12CC3CC(CC(C3)C1)C2	86.2*
COC(CNC(=O)c1c[nH]c2ccc(S(=O)(=O)N3CCC4(CC3)OCCO4)cc2c1=O)OC	400.0*
O=c1[nH]c(SCc2ccccc2)nc2c1sc1ccccc12	-7.7
Cc1ccc(C(=O)CSc2nnc(-c3ccccc3)o2)cc1	113.3
Cc1ccc(CSC2=NCCN2S(=O)(=O)c2ccccc2)cc1	464.3*
Cc1cc(NC(=O)c2ccc(S(=O)(=O)N(C)C)cc2)no1	7.7
COc1cc(OC)cc(C(=O)N[C@H](C(=O)OCC(=O)Nc2ccc(F)c(F)c2)C(C)C)c1	6.7
Cc1nn(CC(=O)Nc2cccc(S(N)(=O)=O)c2)c(C)c1[N+](=O)[O-]	-7.4
Cc1cc(C)c(NC(=O)CSc2nnc(-c3ccncc3)n2Cc2ccco2)c(Cl)c1	-3.2
S=c1[nH]nc(COc2ccccc2)n1/N=C/C(Cl)=C/c1ccccc1	-3.4
O=C(COC(=O)c1cc(Br)ccc1O)Nc1cc(S(=O)(=O)N2CCCC2)ccc1Cl	9.1
COc1ccc(CNC(=O)C(c2ccc(C)cc2)N(Cc2cccs2)C(=O)c2ccc3c(c2)OCCO3)cc1 (stereo unspecified)	4.2
O=C(CCn1c(=O)sc2ccccc21)NCc1ccco1	-7.1
C#CCOCCOCCOCCNc1nc(N2CCN(C(=O)[C@H]([C@@H](C)O)n3cc(CCCCN)nn3)CC2)nc(N2CCN(C(=O)[C@H](Cc3ccc(O)cc3)n3cc(CCO)nn3)CC2)n1	9.1
O=C(NC1CCCCC1)C(c1cccnc1)N(C(=O)c1ccc(Cl)nc1)C1CCCCC1 (stereo unspecified)	192.3
CC(C)CNC(=O)CC(=O)NN=C1CCCC1	-7.1
COc1ccc(NC(=O)CSc2n[nH]c(N)n2)cc1OC	331.6*
CCOC(=O)CC(C#N)c1c[nH]c2ccccc12 (stereo unspecified)	-2.8
COc1ccccc1CP(=O)(c1ccccc1)c1ccccc1	-2.9
O=C(COc1ccc(Cl)c(Cl)c1)NN1C(=O)C2C(C1=O)C1C=CC2C12CC2 (stereo unspecified)	5.9
CCCCOc1ccc2c(C)cc(=O)oc2c1OCCCC	-6.7
Cc1ccccc1N1CC(C(=O)O)CC1=O (stereo unspecified)	-2.6
SMILES	INS promoter act
COc1ccccc1C/C(N)=N/O	0.0
COCC(C)NC(=O)c1cccc(Cl)c1 (stereo unspecified)	0.0
CN(C)S(=O)(=O)c1ccc(Oc2ccccc2)cc1	475.0*
Cc1cccc(CSCCNC(=O)c2ccc(CN3CCOCC3)cc2)c1	-71.4
Cc1ccn2c(C(=O)N/N=C/c3ccc(CNC(=O)C(=O)Nc4ccc(C)c(C)c4)o3)c(C)nc2c1	3.2
O=C(NCc1ccc(Cl)cc1)C(=O)NCC1OCCN1C(=O)c1ccc(Cl)cc1 (stereo unspecified)	-69.2
CC(C)NC(=O)/C(C#N)=C\c1ccc(N(C)C)o1	560.0*
C/C(=N\NC(=O)c1cccnc1)c1nnn(-c2nonc2N)c1C	8.3
CCCCC(CC(O)COCCC)C(=O)NN (stereo unspecified)	-8.3
CCOC(=O)c1nn(-c2ccccc2F)c(-c2ccccc2)c1C(=O)c1ccccc1	-2.4
COC(=O)c1sc2cc([N+](=O)[O-])cc(SCC(C)C)c2c1N	589.7*
COc1cc(/C=C(\C#N)c2ccccn2)ccc1OCC(=O)Nc1cccc(C(F)(F)F)c1	280.0*
O=C(CNc1cc(S(=O)(=O)N2CCOCC2)ccc1N1CCCC1)N1CCc2ccccc21	-6.7
N#Cc1c2c(nc(N)c1-c1ccccc1)CCCCC2	-9.3
COc1ccc2cc(-c3cc(C(=O)OCC(=O)Nc4c(C)n(C)n(-c5ccccc5)c4=O)c4ccccc4n3)ccc2c1	325.0*
Cc1c(N=C/C=C2/N(C)c3ccccc3C2(C)C)c(=O)n(-c2ccccc2)n1C	30.4
O=C(COC(=O)CCCN1C(=O)c2cccc3cccc(c23)C1=O)Nc1cccc(C(F)(F)F)c1	-6.7
CCCCc1ccc(C2C(C#N)=C(N)SC(N)=C2C#N)s1	275.0*
COCCNC(=O)CSc1nc2cc(OC)c(OC)cc2c(=O)n1CCc1ccc(S(N)(=O)=O)cc1	0.0
CC(Sc1nc2cc([N+](=O)[O-])ccc2n1-c1cccc(C(F)(F)F)c1)C(=O)NC(N)=O (stereo unspecified)	0.0
Cc1cc(C)c(OCCN2C(=O)NC(C)(C)C2=O)c(Cl)c1	7.7
c1ccc(-c2nnc(-c3ccccc3)o2)cc1	4.7
CCn1c(CC(=O)Nc2ccccc2)nnc1SCC(=O)Nc1ccccc1C(=O)OC	-8.3
N#C/C(=C/c1ccc(N2CCCCC2)o1)C(=O)Nc1ccc2ccccc2c1	185.7
COc1ccc(-c2nnc(SCC(=O)N/N=C/c3ccccc3C(=O)O)n2-c2ccccc2)cc1	0.0
SMILES	INS promoter act
CCOc1ccc(NC(=S)NC(C)c2cccs2)cc1 (stereo unspecified)	7.1
CSCC[C@H](NC(=O)CCn1nnc2ccccc2c1=O)C(=O)O	150.0*
COCCNC(=O)C1CC(=O)N(c2ccc(OC)cc2)C1c1ccc(OC)cc1 (stereo unspecified)	-6.7
CCOc1ccc(/C=N/Nc2nc(N3CCCC3)nc(N3CCCC3)n2)cc1OC	-5.7
COC(=O)C1=NN(c2ccc(C)cc2)C2(S1)SC(C(C)=O)=C(C)N2c1ccccc1 (stereo unspecified)	0.0
Cc1cc(C)nc(NC(=O)CSc2nc3ccccc3o2)n1	8.3
O=C(c1ccccc1)c1nc2c(n1O)CCCCC2	105.9
FCCCOc1ccc(CN2CCN(c3ccccc3F)CC2)cc1	-2.9
CCC(=O)Nc1sc2c(c1C#N)CC(C)(CC)OC2 (stereo unspecified)	8.6
O=C(O)C(NS(=O)(=O)c1ccc(F)cc1)c1ccccc1 (stereo unspecified)	-5.9
COCc1c(C(=O)OCC(=O)N2c3ccccc3NC(=O)C2(C)C)oc2ccccc12	6.1
O=C(Nc1ccccc1)C1CCCN1/C=C/C(=O)C(F)(F)F (stereo unspecified)	8.3
Cc1cc(C(=O)CSc2nnnn2C)c(C)n1CCc1ccc(F)cc1	125.8*
CCOC(=O)c1[nH]c(C)c(C(=O)OCC(=O)N(C)C2CCS(=O)(=O)C2)c1C (stereo unspecified)	0.0
CC(=O)C1=C(C)NC(C)=C(C(C)=O)C1c1cccs1	7.7
Cc1nn(-c2ccccc2)c2c1C1(C(=O)N(C)c3ccccc31)C(C#N)=C(N)O2 (stereo unspecified)	-17.5
CCC(Sc1nc(N)cc(N)n1)C(=O)O (stereo unspecified)	-5.4
COc1ccc(C)cc1NC(=O)c1nnn(Cc2cccc(C(F)(F)F)c2)c1N	-7.1
CC(C)c1ccc(-c2c(C#N)c(N)nc3c2CCCCC3)cc1	-7.1
COc1ccc(C(=O)NC2(C(F)(F)F)C(=O)Nc3c2c(=O)[nH]c(=O)n3CCc2ccc(OC)c(OC)c2)cc1 (stereo unspecified)	-8.3
CNc1nnc(-c2cc3ccccc3oc2=O)s1	-9.1
Cc1nn(-c2cc(N3CCOCC3)ccc2N)c(=O)c2ccccc12	5.6
CC(C)NC(=O)c1ccc(COCC(F)(F)C(F)F)cc1	80.0*

Screening data deposited in PubChem by Columbia University Molecular Screening Center.
